# An excerpt weighted towards active compounds, which were near 3.4% of everything screened.
# RORA act: activates the human nuclear receptor RORA | P35398 | CHO-K1 Gal4-RORA LBD luciferase reporter, luminescence; percent increase over mock-subtracted basal signal | activation, % at 10 µM | 1.5% of 65,000 active | AID 560;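 active means activation above the mean of all tested compounds plus 3 SD, cut at about 49% in these data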
# JNK3 inh: inhibitors of human JNK3 kinase | 0.61% of 60,000 active | purified JNK3 kinase activity, HTS | AID 746 | inhibition, % at 8 µM | P53779; in the data active means inhibition above about 17%
# Cdc25B inh: human M-phase inducer phosphatase 2 inhibition; P30305; recombinant Cdc25B, OMFP fluorescence Ex485/Em525; inhibition, %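 (compounds tested at 10 µM final in the well)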; 0.1% of 65,000 active; in the data active means inhibition above about 50%
# Target sequence (P30305 whole entry, looked up): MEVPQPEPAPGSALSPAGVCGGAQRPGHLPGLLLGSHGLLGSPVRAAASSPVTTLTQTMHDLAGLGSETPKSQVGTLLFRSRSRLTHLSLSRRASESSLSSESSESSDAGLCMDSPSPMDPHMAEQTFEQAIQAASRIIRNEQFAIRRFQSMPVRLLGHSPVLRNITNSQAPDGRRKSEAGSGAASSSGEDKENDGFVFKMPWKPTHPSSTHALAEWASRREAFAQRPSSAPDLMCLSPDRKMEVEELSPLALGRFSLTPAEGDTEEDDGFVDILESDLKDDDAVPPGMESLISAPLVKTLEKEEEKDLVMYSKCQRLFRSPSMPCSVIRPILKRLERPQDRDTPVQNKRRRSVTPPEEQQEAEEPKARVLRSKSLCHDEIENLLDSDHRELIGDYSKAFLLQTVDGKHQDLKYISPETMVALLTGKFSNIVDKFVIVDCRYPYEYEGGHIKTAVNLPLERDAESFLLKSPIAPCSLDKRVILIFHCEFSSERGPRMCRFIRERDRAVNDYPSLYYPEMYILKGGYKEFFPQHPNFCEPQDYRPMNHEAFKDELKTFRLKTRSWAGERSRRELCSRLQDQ
# Hsp90 inh: displaces geldanamycin probe from tumor Hsp90. 0.35% of 64,000 active. inhibition, % at 30 µM. P07900. NCI-N417 lysate Hsp90, Cy3B-geldanamycin FP displacement;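 active means inhibition above 50%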
# DUSP1 inh: inhibitors of human MKP-1 phosphatase | P28562 | recombinant MKP-1, OMFP hydrolysis fluorescence | inhibition, %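 (compounds tested at a single concentration somewhere between 10 and 100 µM)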 | 0.15% of 65,000 active;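 active means inhibition above about 50%, limit read from the data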
# SF-1 act: activators of human nuclear receptor SF-1. CHO-K1 Gal4-SF-1 LBD luciferase reporter; % increase over DMSO SF-1-specific signal. 1.9% of 65,000 active. activation, % at 10 µM. AID 522. Q13285;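 active means activation above the mean activation of all tested compounds plus 3 SD, cut at about 50% in these data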
#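 Assay system: CHO-K1 cells co-transfected with Gal4 DBD–human SF-1 LBD, 5xGal4 luciferase reporter; doses: 10 µM only; incubation: 20 h compound exposure at 37 °C after 1 h cell settling; signal: luciferase light emission; evaluation: percent activation versus DMSO; repeats: one test per compound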
# Hits are given with their value; 0 = inactive; - = no result shown.
SMILES,RORA act,JNK3 inh,Cdc25B inh,Hsp90 inh,DUSP1 inh,SF-1 act
Cc1cc(SCC(N)=O)nc(SCC(=O)c2ccccc2)n1,0,0,0,91,0,0
c1ccc(-n2cnnc2SCc2cn3ccsc3n2)cc1,0,0,0,0,0,0
Cc1cc(SCC(=O)c2ccccc2)nc(C)n1,0,0,0,0,0,0
Cc1ccc(-n2c(C)cc(C(=O)COC(=O)c3c(C)noc3C)c2C)cc1,0,0,0,0,0,78.8
Cc1nc2sc(-c3ccccc3)cc2c(=O)n1-n1cccc1,0,0,0,0,0,89
Nc1c(C(=O)Nc2ccc(Cl)cc2)oc2ccccc12,74,0,0,0,0,106
O=C(OC1CCCCC1)c1ccc(NC(=O)c2ccco2)cc1,49,0,0,0,0,60
CC(=O)Nc1cccc(-c2nnc(-c3ccccc3)o2)c1,0,-,0,0,0,51
CC1CCCCC1NC(=O)CCn1c(=O)oc2ccccc21 (configuration not stated),0,0,0,0,77,0
O=S1(=O)c2cccc3cccc(c23)N1Cc1ccc(-c2nnco2)cc1,0,0,0,0,0,0
CC1c2nc3ccccc3n2C(CC(=O)NCc2ccccn2)C(=O)N1Cc1ccccc1 (configuration not stated),0,0,0,0,0,0
CC(=O)c1oc2ccccc2c1N,0,0,0,0,0,0
CCOc1cccc(C(=O)Nc2cccc(-c3nnc(-c4ccccc4)o3)c2)c1,0,0,0,0,0,0
O=C(Nc1ccc(Cl)cc1)c1ccc2c(c1)OCO2,0,0,0,0,0,0
COC(=O)C1=C(C)N(c2cccc3ccccc23)C(=O)C1,0,0,0,50.7,0,0
O=C(Cn1cnc2ccccc2c1=O)NCc1ccco1,0,0,0,0,0,0
O=C(Nc1ccc(OC(=O)c2ccco2)cc1)c1ccco1,0,0,0,0,0,0
C/C(N)=C(/C#N)C(=O)CSc1nnc(Nc2cccc(C)c2C)s1,0,0,0,0,0,58
COc1ccc(NC(=O)c2oc3ccccc3c2C)c(OC)c1,62,-,0,-,0,58
CCCCOc1ccc(-c2nnn(CC(=O)NCc3ccco3)n2)cc1,197.6,0,0,0,0,0
Cc1ccc2cc3cc(C(=O)N4CC(C)CC(C)C4)oc3nc2c1 (configuration not stated),0,0,0,0,0,0
COc1cc(C(=O)Nc2ccccn2)cc(OC)c1OC,0,0,0,0,0,0
Cc1ccccc1C(=O)Nc1ccc(Br)c(C)n1,55.9,0,0,0,0,0
Cc1ccccc1NC(=O)CN(C)S(=O)(=O)c1cccc2cccnc12,0,0,0,0,0,0
C=CCn1cnc2c(NCc3ccccc3)ncnc21,0,0,0,0,0,64.9
SMILES,RORA act,JNK3 inh,Cdc25B inh,Hsp90 inh,DUSP1 inh,SF-1 act
CCOc1ccc(-c2nc(C#N)c(NC3CC3)o2)cc1,62.8,0,0,0,0,0
CC(C)C(=O)Nc1ccc(NC(=O)c2ccccc2Cl)nc1,61.6,0,0,0,0,0
Cn1c(=O)cc(N2CCc3ccccc32)[nH]c1=O,0,0,0,0,0,0
c1cnc2c(SCc3ccc(-c4nnco4)cc3)cccc2c1,0,0,0,0,0,62
CCN(CC)S(=O)(=O)c1cc(C(=O)Nc2ccc(Cl)cn2)ccc1C,0,0,0,0,0,61.3
COc1ccc(NC(=O)c2cc(C3CC3)on2)c(OC)c1,0,0,0,0,0,56
Cc1noc(C(=O)Nc2ccc3c(c2)OCO3)c1Cl,65,0,0,60,0,61
CCOC(=O)C(C(=O)OCC)C(C)C#CCN1CCCCC1 (configuration not stated),0,0,0,0,0,0
CCC(=O)Nc1ccc(NC(=O)c2ccccc2Cl)nc1,0,0,0,0,0,0
COc1ccc(CC(=O)Nc2cccc(-c3nnc(-c4ccccc4)o3)c2)cc1OC,0,0,0,0,0,0
O=C(Nc1ccc2c(c1)OCO2)c1c(Cl)nc2sccn12,0,-,0,-,0,66
O=C(Nc1ccc(-c2nnc(-c3ccccc3)o2)cc1)C(F)(F)F,0,0,0,0,0,0
N#Cc1nc(-c2ccc(Cl)cc2)oc1NCCc1ccccn1,0,-,0,0,0,0
Cc1ccc(-c2nc(C#N)c(NCCc3ccccn3)o2)cc1,61.0,0,0,0,0,54.4
O=C(c1ccc(S(=O)(=O)N2CCOCC2)cc1)N1CCc2ccccc2C1,0,0,0,0,0,0
O=C(NCC1CCCO1)c1coc2nc3ccccc3nc12 (configuration not stated),0,0,0,0,0,57
Cn1c(=O)c2cc(S(=O)(=O)NCCC(=O)NCCC3=CCCCC3)ccc2n(C)c1=O,0,0,0,0,57,0
O=C(Nc1nnc(C(F)(F)F)s1)c1cccnc1,66,0,0,0,0,60
O=S(=O)(NCCSc1nnnn1-c1ccccc1)c1cccs1,0,0,0,0,0,54
CCCCOc1ccc(-c2nnn(CC(=O)Nc3ncc(CC(=O)OCC)s3)n2)cc1,0,0,0,0,0,0
O=C1CCC(=O)N1c1ccc(CSc2nc3ccccc3[nH]2)cc1,0,0,0,0,0,0
C=CCn1c(SCC(=O)Nc2nnc(CC)s2)nnc1-c1ccco1,0,0,0,0,0,0
c1ccc2[nH]c(CSc3ncnc4c3oc3ccccc34)nc2c1,0,19,0,0,0,0
COc1cc(SC)ccc1C(=O)Nc1ccccc1C#N,0,0,0,0,0,60
Cc1ccccc1NC(=O)c1ccc(NC(=O)c2ccco2)cc1,0,0,0,0,0,0
SMILES,RORA act,JNK3 inh,Cdc25B inh,Hsp90 inh,DUSP1 inh,SF-1 act
c1ccc(Nc2cc(-c3ccccc3)nc3ncnn23)cc1,0,0,0,0,0,0
O=C(C1Cc2ccccc2CN1S(=O)(=O)c1cccs1)N1CCCCCC1 (configuration not stated),0,0,0,0,0,0
O=C(Nc1ccccn1)c1ccc(NC(=O)c2ccco2)cc1,71,0,0,0,0,60
CCCc1nc(SCC(=O)NCc2ccc3c(c2)OCO3)c2c(=O)n(C)c(=O)n(C)c2n1,0,0,0,0,0,0
O=C(CSc1nnc(-c2c[nH]c3ccccc23)o1)N1c2ccccc2CCc2ccccc21,0,0,0,0,0,0
O=C(Nc1ccc2c(c1)OCO2)c1cnn2cccnc12,61,0,0,0,0,70
CCOC(=O)CSc1nnnn1-c1cc(OC)c(Cl)cc1OC,0,0,50.8,0,0,0
O=C(Nc1ccc(F)c(F)c1)c1ccc2c(c1)OCO2,0,0,0,0,0,66
Cc1onc(-c2ccccc2)c1C(=O)Nc1nc(-c2cc(F)ccc2F)cs1,0,0,0,0,0,54
c1ccc(CSc2nnc(-c3c[nH]c4ccccc34)o2)cc1,80,0,0,0,0,0
CN1CC2(Cc3c1ccc1ccccc31)C(=O)OC(C)(C)OC2=O,0,0,0,0,0,0
Cc1onc(-c2ccccc2)c1C(=O)OCC(=O)c1ccccc1,0,0,0,0,0,0
CCc1nc(SCc2ccc(C(=O)OC)o2)c2c(=O)n(C)c(=O)n(C)c2n1,0,0,0,0,0,0

# Bioassay records (PubChem)
